Assay results taken from publication PMC5564211 (European journal of medicinal chemistry, 2017).
pIC50: −log10 of the molar value.

Tests used:
[1] = tested on: α1-adrenoceptors; assay: [3H]prazosin binding displacement; design: species or system mouse; settings: [3H]prazosin displacement; for pIC50: values as rounded in text
Outline: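 Competition binding against 1.5 nM [³H]prazosin in mouse hippocampal homogenate, with test compound added over a range of concentrations to build concentration–effect displacement curves. IC50 is derived by non-linear regression curve fitting. Each ligand's fitted curve is compared statistically with reference-ligand curves.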

[2] = tested on: mouse; settings: mice, previously published studies; cited from earlier work
[3] = tested on: mouse; assay: Antidepressant-like activity assay; type: in vivo; settings: mice, TST, given alone without SSRI
Outline: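 Mice given test compound were scored for immobility time in the tail suspension test. A saline-treated group served as control. Groups were compared with saline by one-way ANOVA with Dunnett's post-hoc test, with significance set at P < 0.05.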

[4] = tested on: mouse; assay: Locomotor activity assay; type: in vivo; settings: mice; for effect on locomotion compared with the same dose of D-22: 1 mg/kg ip, one-way ANOVA, Dunnett's test

| Molecule | independent antidepressant-like activity (reduction in immobility time) [3] | pIC50 [1] | also measured |
| --- | --- | --- | --- |
| C[C@]12C[C@H](O)[C@H]3[C@@H](CCC4=CC(=O)CC[C@@]43C)[C@@H]1CC[C@@H]2C(=O)CO [Corticosterone, corticosterone, reference compound] |  |  | inhibition at adrenoceptors [1]: weak inhibitor |
| CCN1/C(=C/c2ccc3ccccc3[n+]2CC)C=Cc2ccccc21.[I-] [D-22, decynium-22, reference compound] | none of the analogues, including D-22, displayed antidepressant-like activity |  | effect on immobility time [2]: without effect on immobility time unless paired with an SSRI; effect on locomotor activity ([4]; 0.1 mg/kg ip, p=0.44): not at 0.1 mg/kg; effect on locomotor activity ([4]; 1.0 mg/kg ip, cumulative beam breaks 60 to 120 minutes following injection): completely suppressed locomotor activity |
| CCOc1ccccc1OCCN[C@H](C)Cc1ccc(OC)c(S(N)(=O)=O)c1 [Tamsulosin, tamsulosin, reference compound] |  | ~8.70 |  |
| CN1/C(=C\c2cc[n+](C)c3ccccc23)C=Cc2ccccc21.O=C([O-])C(F)(F)F [analogue 1, 1,1′-Dimethyl-2,4′-cyanine trifluoroacetate] | do not impart independent antidepressant-like activity |  |  |
| CC(C)[n+]1ccc(/C=C2/C=Cc3ccccc3N2C)c2ccccc21.O=C([O-])C(F)(F)F [analogue 2, 1-Methyl-1′-isopropyl-2,4′-cyanine trifluoroacetate] | do not impart independent antidepressant-like activity | ~6.00 |  |
| CCN1/C(=C/c2ccc3cc(Cl)ccc3[n+]2CC)C=Cc2ccccc21.[I-] [analogue 6, (E)-6-Chloro-1-ethyl-2-((1-ethylquinolin-2(1H)-ylidene)methyl)quinolinium iodide] | impart independent antidepressant-like activity | 6.30 | effect on locomotion compared with the same dose of D-22 [4]: affected locomotion significantly less than D-22 |
| (E)-1-Ethyl-2-((1-ethylquinolin-2(1H)-ylidene)methyl)-6-fluoro-4a,8a-dihydro quinolinium iodide [analogue 5] | impart independent antidepressant-like activity | 6.52 |  |
| (E)-1-Ethyl-2-((1-ethylquinolin-2(1H)-ylidene)methyl)-6-iodo-4a,8a-dihydro-quinolinium iodide [analogue 7] | do not impart independent antidepressant-like activity | 6.15 | effect on locomotion compared with the same dose of D-22 [4]: affected locomotion significantly less than D-22 |
